The values that follow come from ChEMBL document CHEMBL4004837, “Synthesis and Characterization of Urofuranoic Acids: In Vivo Metabolism of 2-(2-Carboxyethyl)-4-methyl-5-propylfuran-3-carboxylic Acid (CMPF) and Effects on in Vitro Insulin Secretion” (J Med Chem, 2017).

For data set [1], the system named is HEK293. Kind of data set: Cytotoxicity against HEK293 cells assessed as fold change in capase3/7 activity by Caspase-Glo 3/7 assay relative to DMSO. In kind it is cell-based. The conditions noted are these: human.
The test system of data set [2] is Hepatocyte. The data set can be described thus: Cytotoxicity against mouse primary hepatocytes assessed as fold change in capase3/7 activity by Caspase-Glo 3/7 assay relative to DMSO. In kind it is cell-based.
A short description of data set [3]: Suppression of KCl-stimulated insulin secretion in mouse pancreatic islet at 200 uM incubated for 24 hrs followed by KCl stimulation for 20 mins by HTRF assay. In kind it is ADME, cell-based. In a few lines: (§1)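 Mouse islets treated with compounds at 200 µM. Insulin secretion was then measured under low- and high-glucose GSIS conditions and under KCl stimulation, and intracellular insulin content was measured. Mean of n = 4-5 experiments with SEM.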
(Time-resolved FRET reads energy transfer from a long-lived donor to a nearby acceptor.)

The nature of data set [4]: Suppression of high glucose stimulated insulin secretion in mouse pancreatic islets at 200 uM treated for 24 hrs followed by glucose stimulation for 20 mins by HTRF assay relative to control. In kind it is ADME, cell-based. To be noted: pancreatic islet. The essentials:
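Mouse islet screening assay in high-glucose (20 mM) medium with compounds at 200 µM. Insulin secretion is expressed as fold change relative to vehicle. Mean of n = 4 experiments with SEM; significance by Student's t-test, p ≤ 0.05.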

Data set [5] in a line: Suppression of glucose-stimulated insulin secretion in mouse pancreatic islet at 200 uM incubated for 24 hrs followed by glucose stimulation for 20 mins by HTRF assay. In kind it is ADME, cell-based. The essentials:
as §1

Data set [6] can be described thus: Effect on insulin content in KCl-stimulated mouse pancreatic islet at 200 uM incubated for 24 hrs followed by KCl stimulation for 20 mins by HTRF assay. In kind it is ADME, cell-based. In a few lines:
as §1

Data set [7] in a line: Effect on insulin content in glucose-stimulated mouse pancreatic islet at 200 uM incubated for 24 hrs followed by glucose stimulation for 20 mins by HTRF assay. In kind it is ADME, cell-based. The essentials:
as §1

The nature of data set [8]: Drug metabolism in human microsomes at 4 uM after 30 mins by single quad LC/MS analysis. Format: ADME, Microsome. The conditions noted are these: read-out: Drug metabolism.
Data set [9] can be described thus: Drug metabolism in mouse microsomes at 4 uM after 30 mins by single quad LC/MS analysis. In kind it is ADME, Microsome. To be noted: read-out: Drug metabolism.
The target in data set [10] is CYP3A4 (Homo sapiens, UniProt P08684). The data set can be described thus: Inhibition of human microsomal CYP3A4 at 10 uM after 3 mins by single quad LC/MS analysis. Format: ADME. To be noted: microsomes.
Data set [11] deals with CYP2D6 (Homo sapiens, UniProt P10635). The data set can be described thus: Inhibition of human microsomal CYP2D6 at 10 uM after 3 mins by single quad LC/MS analysis. In kind it is ADME. The conditions noted are these: microsomes.
Data set [12] addresses CYP2C9 (Homo sapiens, UniProt P11712). Kind of data set: Inhibition of human microsomal CYP2C9 at 10 uM after 10 mins by single quad LC/MS analysis. In kind it is ADME. To be noted: microsomes.
Data set [13] in a line: Passive permeability in MDCK cells. Format: ADME, cell-based, Canis lupus familiaris. To be noted: dog.
Data set [14] can be described thus: Suppression of glucose stimulated insulin secretion in mouse pancreatic islet at 200 uM incubated for 24 hrs followed by glucose stimulation for 20 mins by HTRF assay relative to control.

Chain of CYP2C9 (P11712 whole entry): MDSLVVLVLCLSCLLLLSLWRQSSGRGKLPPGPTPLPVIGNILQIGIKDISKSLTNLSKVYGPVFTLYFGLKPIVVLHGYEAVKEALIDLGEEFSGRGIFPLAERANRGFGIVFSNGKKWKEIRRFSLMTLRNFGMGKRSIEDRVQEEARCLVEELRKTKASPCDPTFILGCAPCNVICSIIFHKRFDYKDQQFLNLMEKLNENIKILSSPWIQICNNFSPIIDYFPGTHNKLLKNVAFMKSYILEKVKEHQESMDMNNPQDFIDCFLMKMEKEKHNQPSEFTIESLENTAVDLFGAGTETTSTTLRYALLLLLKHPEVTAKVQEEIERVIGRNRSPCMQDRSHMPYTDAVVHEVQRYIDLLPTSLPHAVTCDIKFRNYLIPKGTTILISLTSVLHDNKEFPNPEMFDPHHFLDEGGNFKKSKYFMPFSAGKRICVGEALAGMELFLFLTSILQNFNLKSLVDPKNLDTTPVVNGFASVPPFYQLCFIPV
Chain of CYP2D6 (P10635 whole entry): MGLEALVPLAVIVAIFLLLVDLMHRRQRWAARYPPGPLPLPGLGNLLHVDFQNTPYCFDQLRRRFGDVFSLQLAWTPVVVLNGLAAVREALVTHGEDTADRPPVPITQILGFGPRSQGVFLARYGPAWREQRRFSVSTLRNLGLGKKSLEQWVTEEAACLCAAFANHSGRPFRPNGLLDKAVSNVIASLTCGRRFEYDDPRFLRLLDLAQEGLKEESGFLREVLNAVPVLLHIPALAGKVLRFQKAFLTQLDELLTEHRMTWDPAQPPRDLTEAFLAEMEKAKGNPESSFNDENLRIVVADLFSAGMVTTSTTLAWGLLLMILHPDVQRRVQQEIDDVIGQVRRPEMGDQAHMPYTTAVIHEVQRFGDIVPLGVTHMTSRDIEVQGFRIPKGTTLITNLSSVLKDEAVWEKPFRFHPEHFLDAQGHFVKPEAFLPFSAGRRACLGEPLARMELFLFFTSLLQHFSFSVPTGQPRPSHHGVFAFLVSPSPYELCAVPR
Chain of CYP3A4 (P08684 whole entry): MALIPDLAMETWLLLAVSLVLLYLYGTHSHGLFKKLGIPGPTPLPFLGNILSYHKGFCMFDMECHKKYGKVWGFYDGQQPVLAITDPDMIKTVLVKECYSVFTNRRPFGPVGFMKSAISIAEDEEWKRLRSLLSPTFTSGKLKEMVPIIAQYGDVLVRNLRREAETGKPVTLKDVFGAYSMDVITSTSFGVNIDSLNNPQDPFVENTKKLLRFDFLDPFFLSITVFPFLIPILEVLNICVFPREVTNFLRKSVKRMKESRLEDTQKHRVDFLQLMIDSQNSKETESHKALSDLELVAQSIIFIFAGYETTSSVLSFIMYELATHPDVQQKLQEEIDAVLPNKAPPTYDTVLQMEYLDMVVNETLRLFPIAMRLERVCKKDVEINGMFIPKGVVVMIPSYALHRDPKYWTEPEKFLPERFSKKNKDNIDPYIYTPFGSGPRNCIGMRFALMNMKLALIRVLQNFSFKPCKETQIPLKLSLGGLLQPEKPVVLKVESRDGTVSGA

As for `CCc1oc(CCC(=O)OC)c(C(=O)OC)c1CC`, the fold change (FC) in data set [1] and in data set [2] was 0.9 to 1 in each case. Moreover, the Activity result in data set [3], in [4], in data set [5], in [6] and in [7] was “Toxic” each time.
In the case of `CCCc1oc(CCC(=O)O)cc1C`, the figures for the fold change (FC) in data set [1] and in data set [2] were 0.9 to 1 and 0.7, respectively. Besides, the metabolised at 0.5 h, 4 µM in data set [8] came to 0%; in data set [9] it was 20%. Further, the inhibition at 0.05 h, 10 µM was 3% in data set [10] and 0% in data set [11]. Further, in data set [12], the inhibition at 10 min, 10 µM amounted to 9%.
For the molecule `CCCc1oc(C(=O)O)c(C)c1C`, the fold change (FC) is 1 to 1.2 in data set [1] and 2.2 in data set [2]. The metabolised at 0.5 h, 4 µM amounted to 20% in data set [8] and 0% in data set [9]. The inhibition at 0.05 h, 10 µM in [10] and in data set [11] was 0% throughout. In data set [12], this molecule yielded an inhibition at 10 min, 10 µM of 0%.
As to `CCCc1oc(CCC(C)=O)c(C(C)=O)c1C`, the “fold change (FC)” value turned out to be 0.9 in [1] and 0.3 in data set [2]. Moreover, the inhibition at 0.05 h, 10 µM in [10] came to 21%; in data set [11], 0%. Further, the inhibition at 10 min, 10 µM in data set [12] amounted to 0%.
Take `CCCc1oc(CCCO)c(C(=O)OC)c1C`: the fold change (FC) is 1 to 1.1 in data set [1] and 0.6 in data set [2]. Also, the metabolised at 0.5 h, 4 µM in data set [8] and in data set [9] was 100% each time. Also, the inhibition at 0.05 h, 10 µM in data set [10] and in data set [11] was 0% throughout. This molecule also displayed an inhibition at 10 min, 10 µM in [12] of 0%.
For `CCc1oc(CCC(=O)O)c(C(=O)O)c1CC`, the “fold change (FC)” value in [1] is 1; in [2] it was 1.1. Also, the metabolised at 0.5 h, 4 µM in data set [8] is 0%; in data set [9] it was 21%. Moreover, the inhibition at 0.05 h, 10 µM in [10] came to 0%; in data set [11], 3%. The permeability result in data set [13] was “Impermeable”. In data set [12], this molecule registered an inhibition at 10 min, 10 µM of 17%. For the same molecule, the Activity entry in data set [4] is listed as “Non-Toxic”.
Turning to `CCC(=O)c1oc(CCC(=O)O)c(C(=O)O)c1C`, the figures for the fold change (FC) in [1] and in data set [2] were 1 to 1.1 and 1.1, respectively. The inhibition at 0.05 h, 10 µM in data set [10] came out at 3%; in data set [11], 11%. In data set [12], this molecule showed an inhibition at 10 min, 10 µM of 10%.
On to `CCC[C@H]1C[C@H](C(=O)OC)[C@@H](CCC(=O)OC)O1`, for which the fold change (FC) in [1] was 1 to 1.1; in [2], 1.3.
As for `CCCC1(O)OC(O)(CCC(=O)O)C(C(=O)O)=C1C` (centres undefined), the fold change (FC) in data set [1] was 1 to 1.1; in data set [2] it was 0.9. Moreover, the Activity entry in data set [3], in data set [4], in data set [5], in data set [6], in data set [7] and in [14] was “Non-Toxic” in each case.
`CCCCCc1oc(CCC(=O)OC)c(C(=O)OC)c1C`: the fold change (FC) in data set [1] and in data set [2] was 1 to 1.2 in each case. In addition, the metabolised at 0.5 h, 4 µM in [8] is 49%; in data set [9], 60%. In addition, the inhibition at 0.05 h, 10 µM in data set [10] is 59%; in data set [11], 28%. The molecule also showed an inhibition at 10 min, 10 µM in data set [12] of 27%. For the same molecule, the Activity entry in data set [4] and in data set [14] was “Non-Toxic” each time.
As to `CCCc1oc(CCCO)c(C(=O)O)c1C`, the “fold change (FC)” value turned out to be 1 in data set [1] and 0.6 in data set [2]. The metabolised at 0.5 h, 4 µM in data set [8] was found to be 10%; in data set [9], 9%. For the same molecule, the inhibition at 0.05 h, 10 µM in data set [10] and in data set [11] was 2% in each case. The molecule further gave an inhibition at 10 min, 10 µM in data set [12] of 3%. The Activity result in data set [4] and in data set [14] was “Non-Toxic” in each case.
Consider `CCC[C@H]1C[C@H](C(=O)O)[C@@H](CCC(=O)O)O1`, for which the fold change (FC) is 1 to 1.2 in [1] and 2 in data set [2].
For `Cc1c(CCOCc2ccccc2)oc(CCC(=O)O)c1C(=O)O`, in that order: 1.1 and 1.4.
In the case of `CCCCCc1oc(CCC(=O)O)c(C(=O)O)c1C`, the “fold change (FC)” value in [1] is 1; in [2] it was 1.2 to 1.5. For the same molecule, the metabolised at 0.5 h, 4 µM in [8] was found to be 5%; in data set [9], 7%. Also, the inhibition at 0.05 h, 10 µM in [10] and in data set [11] was 3% throughout. Also, in [12], the inhibition at 10 min, 10 µM amounted to 9%. In addition, the Activity entry in [4] and in [14] was “Toxic” throughout.
In the case of `CCCc1oc(CCC(=O)O)c(C(=O)O)c1CCC`, the “fold change (FC)” value in data set [1] was 1; in data set [2], 1.6 to 1.8. Moreover, the metabolised at 0.5 h, 4 µM stood at 3% in data set [8] and 7% in [9]. Further, the inhibition at 0.05 h, 10 µM in data set [10] and in data set [11] was 0% in each case. The same molecule gave an inhibition at 10 min, 10 µM in data set [12] of 0%. The Activity result in data set [4] is “Toxic”.
As to `CCCc1oc(CCC(=O)OC)c(C(=O)OC)c1CCC`, the fold change (FC) was in the range of 1 to 1.1 in data set [1] and 0.8 to 0.9 in [2].
In the case of `CCCC1(O)OC(O)(CCC(=O)OC)C(C(=O)OC)=C1C` (centres undefined), the values for the fold change (FC) in [1] and in data set [2] were 0.9 to 1 and 0.3, respectively. Also, the Activity entry in data set [4] and in data set [14] was “Non-Toxic” throughout.
On to `COC(=O)CCc1oc2c(c1C(=O)OC)CCCC2`, for which the fold change (FC) is 1 to 1.1 in data set [1] and 0.4 in data set [2]. The metabolised at 0.5 h, 4 µM was 16% in data set [8] and 76% in data set [9]. Also, the results for the inhibition at 0.05 h, 10 µM in data set [10] and in data set [11] were 48% and 20%, respectively. The inhibition at 10 min, 10 µM in data set [12] was 2%. For the same molecule, the Activity entry in data set [4] and in [14] was “Toxic” throughout.
`CCC(=O)c1oc(CCC(=O)OC)c(C(=O)OC)c1C`: the fold change (FC) was 1 to 1.1 in data set [1] and 1.5 in data set [2].
As for `COC(=O)CCc1oc(C)c(C)c1C(=O)OC`, the fold change (FC) in data set [1] was 1 to 1.1; in data set [2], 0.8. Also, the metabolised at 0.5 h, 4 µM in data set [8] was 0%; in [9] it was 16%. Also, the inhibition at 0.05 h, 10 µM in [10] was 22%; in data set [11] it was 12%. Also, the inhibition at 10 min, 10 µM in data set [12] came to 3%.
On to `Cc1oc(CCC(=O)O)c(C(=O)O)c1C`, for which the fold change (FC) was 0.8 to 1 in data set [1] and 2 in [2].
With `CCCc1oc(CCC)c(C(=O)O)c1C`, the fold change (FC) in data set [1] is 1 to 2; in data set [2], 1.4. Besides, the metabolised at 0.5 h, 4 µM was determined as 21% in data set [8] and 51% in data set [9]. For the same molecule, the inhibition at 0.05 h, 10 µM in data set [10] stood at 13%; in data set [11] it was 5%. In data set [12], this molecule yielded an inhibition at 10 min, 10 µM of 18%.

Usually inhibition stands for the percentage by which the read-out fell short of the control.
